According to ChEMBL document CHEMBL1127620, “Synthesis and antibacterial activity of thiazolopyrazine-incorporated tetracyclic quinolone antibacterials” (1994):
In brackets after ≈: the same amount, converted by molar mass.

Columns and labels:
Type in all cases: functional
Klebsiella pneumoniae = experiment: In vitro minimum inhibitory concentration against gram-negative Kp, Klebsiella pneumoniae B54.
Summary of the method: (§1)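 Two-fold agar dilution on Sensitivity Disk Agar-N (Japan Society of Chemotherapy method). Overnight broth cultures diluted in buffered saline with 0.01% gelatin to about 10⁶ CFU/mL. One loopful (5 μL/spot) inoculated onto plates containing graded agent concentrations. Incubation 37 °C, 18 h. MIC = lowest concentration inhibiting visible growth.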

Mus musculus [1] = species on record: Mus musculus; experiment: Compound was tested for oral efficacy on systemic infections caused by Escherichia coli KC-14 in mice
Summary of the method: (§2)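 Male ddY mice (25 g) infected intraperitoneally with 0.5 mL overnight brain heart infusion culture diluted in 5% gastric mucin, about 35 to 500 times the LD50. Compound given orally 1 h post-infection, as 1% aqueous gum arabic suspension or distilled water solution. Four dose groups of five mice. Survival followed daily for 7 days; ED50 by Weil method.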

Staphylococcus aureus [2] = experiment: In vitro minimum inhibitory concentration against gram-positive Sa (F), Staphylococcus aureus FDA 209P JC-1.; summary of the method: as §1
Staphylococcus aureus [3] = experiment: In vitro minimum inhibitory concentration against gram-positive Sa (I), Staphylococcus aureus IID803.; summary of the method: as §1
Mus musculus [4] = species on record: Mus musculus; experiment: Compound was tested for oral efficacy on systemic infections caused by Staphylococcus aureus IID803 in mice; summary of the method: as §2
[5] = system: Staphylococcus epidermidis; experiment: In vitro minimum inhibitory concentration against gram-positive Se, Staphylococcus epidermidis IAM 1296.; summary of the method: as §1
Mus musculus [6] = species on record: Mus musculus; experiment: Compound was tested for oral efficacy on systemic infections caused by Escherichia coli KC-14 in mice.; summary of the method: as §2
Mus musculus [7] = species on record: Mus musculus; experiment: Compound was tested for oral efficacy on systemic infections caused by Staphylococcus aureus IID803 in mice.; summary of the method: as §2
Escherichia coli [8] = experiment: Compound was tested for in vitro antibacterial activity (minimum inhibition concentration) against gram-negative Ec(K), Escherichia coli KC-14.
Summary of the method: as §1, with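 “10⁶ CFU/mL; one” for “10⁶ CFU/mL. One”, “plates with” for “plates containing”, “18 h;” for “18 h.”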

Escherichia coli [9] = experiment: Compound was tested for in vitro antibacterial activity (minimum inhibition concentration) against gram-negative Ec(K), Escherichia coli KC-14; summary of the method: as §1

Compound	MIC (Klebsiella pneumoniae) [µg/mL]	MIC (Staphylococcus aureus [2]) [µg/mL]	MIC (Staphylococcus aureus [3]) [µg/mL]	ED50 (Mus musculus [1]) [mg/kg]	ED50 (Mus musculus [4]) [mg/kg]	other results
CN1Cc2csc3c(C(=O)O)c(=O)c4cc(F)c(N5CCNCC5)c1c4n23	0.025 (≈ 0.0644 µM)			> 2		
CN1Cc2csc3c(C(=O)O)c(=O)c4cc(F)c(N5CCCC5)c1c4n23						ED50 (Mus musculus [6]): > 2 mg/kg
CC1CN(c2c(F)cc3c(=O)c(C(=O)O)c4scc5n4c3c2N(C)C5)CCN1C (centres undefined)				2		ED50 (Mus musculus [7]): 3 mg/kg
CN1Cc2csc3c(C(=O)O)c(=O)c4cc(F)c(N5CCC(O)C5)c1c4n23 (centres undefined)					> 12	
CCN1CCN(c2c(F)cc3c(=O)c(C(=O)O)c4scc5n4c3c2N(C)C5)CC1	0.05 (≈ 0.12 µM)		0.05 (≈ 0.12 µM)		3	ED50 (Mus musculus [6]): 1 mg/kg; MIC (Escherichia coli [8]): 0.05 µg/mL (≈ 0.12 µM)
CCN1[C@H](C)CN(c2c(F)cc3c(=O)c(C(=O)O)c4scc5n4c3c2N(C)C5)C[C@@H]1C.Cl		0.05	0.05			
CC1CN(c2c(F)cc3c(=O)c(C(=O)O)c4scc5n4c3c2N(C)C5)CCN1.Cl (centres undefined)				> 2		
CC1COc2c(N3CCN(C)CC3)c(F)cc3c(=O)c(C(=O)O)cn1c23 (centres undefined) [OFLOXACIN]				1	11	

Continued, in another order:

MIC (Klebsiella pneumoniae) [µg/mL]	MIC (Staphylococcus aureus [2]) [µg/mL]	MIC (Staphylococcus aureus [3]) [µg/mL]	Compound	ED50 (Mus musculus [1]) [mg/kg]	ED50 (Mus musculus [4]) [mg/kg]	other results
0.025 (≈ 0.0644 µM)			CN1Cc2csc3c(C(=O)O)c(=O)c4cc(F)c(N5CCC(N)C5)c1c4n23 (centres undefined)	> 2		
	0.025 (≈ 0.0617 µM)	0.0125 (≈ 0.0308 µM)	CN1Cc2csc3c(C(=O)O)c(=O)c4cc(F)c(N5CCSCC5)c1c4n23		> 12	MIC [5]: 0.025 µg/mL (≈ 0.0617 µM)
0.025 (≈ 0.06 µM)			CNCC1CCN(c2c(F)cc3c(=O)c(C(=O)O)c4scc5n4c3c2N(C)C5)C1 (centres undefined)		> 12	
	0.05 (≈ 0.116 µM)	0.05 (≈ 0.116 µM)	CCC1CN(c2c(F)cc3c(=O)c(C(=O)O)c4scc5n4c3c2N(C)C5)CCN1C (centres undefined)			
	0.025 (≈ 0.0581 µM)		C[C@@H]1CN(c2c(F)cc3c(=O)c(C(=O)O)c4scc5n4c3c2N(C)C5)C[C@H](C)N1C	2		ED50 (Mus musculus [7]): 2 mg/kg
	0.05 (≈ 0.12 µM)	0.05 (≈ 0.12 µM)	C[C@@H]1CN(c2c(F)cc3c(=O)c(C(=O)O)c4scc5n4c3c2N(C)C5)C[C@H](C)N1	> 2		MIC (Escherichia coli [8]): 0.05 µg/mL (≈ 0.12 µM)
	0.05	0.05	CCC1CN(c2c(F)cc3c(=O)c(C(=O)O)c4scc5n4c3c2N(C)C5)CCN1.Cl (centres undefined)			
0.05			CCNCC1CCN(c2c(F)cc3c(=O)c(C(=O)O)c4scc5n4c3c2N(C)C5)C1.Cl (centres undefined)		> 12	
0.05 (≈ 0.124 µM)		0.05 (≈ 0.124 µM)	CN1CCN(c2c(F)cc3c(=O)c(C(=O)O)c4scc5n4c3c2N(C)C5)CC1		3	ED50 (Mus musculus [6]): 1 mg/kg; MIC (Escherichia coli [9]): 0.05 µg/mL (≈ 0.124 µM)
0.05 (≈ 0.128 µM)			CN1Cc2csc3c(C(=O)O)c(=O)c4cc(F)c(N5CCOCC5)c1c4n23		> 12	
